The values below come from ChEMBL document CHEMBL1145563, “Monoglycerides from the brown alga Sargassum sagamianum: Isolation, synthesis, and biological activity” (Bioorg Med Chem Lett, 2008).

The target of experiment [1] is T1, Prostaglandin G/H synthase 2 (Homo sapiens) (UniProt P35354).
T1 sequence (whole entry): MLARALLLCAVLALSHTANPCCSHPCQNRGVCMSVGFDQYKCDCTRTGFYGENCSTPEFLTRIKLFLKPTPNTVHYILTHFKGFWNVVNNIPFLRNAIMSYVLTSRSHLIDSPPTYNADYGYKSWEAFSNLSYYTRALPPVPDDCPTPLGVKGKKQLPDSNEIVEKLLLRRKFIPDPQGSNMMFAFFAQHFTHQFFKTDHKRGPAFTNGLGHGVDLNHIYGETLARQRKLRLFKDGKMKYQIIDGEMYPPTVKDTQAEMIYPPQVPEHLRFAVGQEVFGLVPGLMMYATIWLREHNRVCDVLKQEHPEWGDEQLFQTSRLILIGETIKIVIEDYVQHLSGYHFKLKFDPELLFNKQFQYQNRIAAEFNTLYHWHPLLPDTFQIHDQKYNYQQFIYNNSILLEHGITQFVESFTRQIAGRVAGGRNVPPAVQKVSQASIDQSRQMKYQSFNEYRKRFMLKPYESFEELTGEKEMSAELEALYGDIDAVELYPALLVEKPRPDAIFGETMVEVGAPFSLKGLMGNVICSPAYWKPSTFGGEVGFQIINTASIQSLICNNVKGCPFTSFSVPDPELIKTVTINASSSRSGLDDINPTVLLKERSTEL
As to the kind of experiment: Inhibition of COX2 at 50 uM. The procedure, abridged: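 COX-2 activity followed as PGE2 in the medium, measured in triplicate by enzyme immunoassay: samples, enzymatic tracer and specific antiserum incubated overnight at 4 °C, plates washed, Ellman's reagent added, absorbance at 414 nm read after 1–3 h. PGE2 read from a 50–0.39 pg/mL standard curve. Percent inhibition given as mean of three experiments.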

For experiment [2], the target named is T2, Phospholipase A2, membrane associated (Homo sapiens) (UniProt P14555).
T2 sequence (whole entry): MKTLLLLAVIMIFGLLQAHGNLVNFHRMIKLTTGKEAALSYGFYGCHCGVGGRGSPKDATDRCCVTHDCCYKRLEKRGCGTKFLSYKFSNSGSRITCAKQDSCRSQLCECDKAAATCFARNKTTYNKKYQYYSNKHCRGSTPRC
As to the kind of experiment: Inhibition of sPLA2-2A at 10 uM by coupled enzyme assay. The procedure, abridged: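 Phospholipase A2 activity measured by a coupled enzyme assay with DL-PC as substrate and lipoxygenase as the coupling enzyme. Percent inhibition given as mean of three experiments.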

In general, inhibition refers to the drop in the measured response relative to a control, in per cent. In the case of `CCCCC/C=C/C/C=C/C/C=C\C/C=C/CCCCCC(=O)OCC(O)CO` (stereo unspecified), the results for the inhibition in experiment [1] and in experiment [2] were 86.8% and 37.9%, respectively.
Taken in the same sequence, the figures for `CCCCCCCC/C=C\CCCCCCCC(=O)OCC(O)CO` (stereo unspecified) were 24.7% and 60.6%.
In the case of `CC/C=C/C/C=C/C/C=C/C/C=C\C/C=C/CCCCCC(=O)OCC(O)CO` (stereo unspecified), the inhibition in experiment [1] is 92.9%; in experiment [2], 37.4%.
For the molecule `CC/C=C/C/C=C/C/C=C\C/C=C/CCCCC(=O)OC[C@@H](O)CO`, the inhibition came out at 35.6% in experiment [1] and 26.1% in experiment [2].
On to `CCCCC/C=C\C/C=C\C/C=C\CCCCC(=O)OCC(O)CO` (stereo unspecified), for which the figures for the inhibition in experiment [1] and in experiment [2] were -6.5% and 38.8%, respectively.
Taken in the same sequence, the figures for `CCCCC/C=C/C/C=C\CCCCCCCC(=O)OCC(O)CO` (stereo unspecified) were 20.5% and 38.1%.
Consider `CC/C=C\C/C=C\C/C=C\CCCCCCCC(=O)OCC(O)CO` (stereo unspecified), for which, in experiment [2], the inhibition is 32%.
Still for that read-out and setting: the same measure for `CCCCC/C=C/C/C=C\C/C=C/CCCCCCC(=O)OCC(O)CO` (stereo unspecified): 53.9%; for `CCCCC/C=C/C/C=C\C/C=C/C/C=C/CCCC(=O)OCC(O)CO` (stereo unspecified): 33.6%.
For the molecule `CCCCCCCCCCCCCCCCCC(=O)OCC(O)CO` (stereo unspecified), the inhibition in experiment [1] was 16.5%; in experiment [2], 32.8%.
Turning to `CC/C=C/C/C=C/C/C=C\C/C=C/C/C=C/CCCC(=O)OCC(O)CO` (stereo unspecified), the inhibition came out at 71.9% in experiment [1] and 37.4% in experiment [2].
On the same counts, the results for `CC/C=C/C/C=C/C/C=C/C/C=C\C/C=C/C/C=C/CCC(=O)OCC(O)CO` (stereo unspecified) are 74.2% and 41.7%.
